Results on five compounds are retold here after article PMC6540510 (Pulmonary Circulation, 2019).

For data set [1] the following is noted: co-administered with lopinavir and ritonavir, healthy individuals; cited from earlier work.
The conditions of data set [2]: cited from earlier work.
The conditions of data set [3]: sildenafil 100 mg single dose with ritonavir 500 mg twice daily; cited from earlier work.
The conditions of data set [4]: tadalafil 20 mg with ritonavir 200 mg twice daily; cited from earlier work.
Data set [5] is classed as in vivo. Particulars: human, plasma, 0.5 mg; for Tmax: adults with HIV. Put shortly:
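Adults with HIV on stable fixed-dose background ART for ≥6 weeks received a single oral 0.5 mg dose in the morning after a ≥10 h fast, then a further 4-h fast. Plasma was sampled at baseline and 0.5–48 h. Analysis was by HPLC-MS/MS with internal standards (LLOQ 2 µg/L). Cmax was derived non-compartmentally and summarised as geometric mean with %CV.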

Data set [6] is classed as in vivo, human. Particulars: single 0.5 mg dose. Put shortly: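 Single oral 0.5 mg dose was given fasted on top of stable background ART, with plasma sampled to 48 h and assayed by HPLC-MS/MS. AUC(0–∞) was derived non-compartmentally. ANOVA on log-transformed AUC gave LS-mean ratios versus historical healthy-volunteer data (n = 80; fed and fasted states), re-transformed, with 90% CIs.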

A further data set is described as follows: Safety and tolerability. It is filed as in vivo, human. The procedure, abridged: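 HIV-infected adults (n = 41 treated) on stable background ART received a single fasted oral 0.5 mg dose. Treatment-emergent adverse events, vital signs, ECG and laboratory parameters were recorded. Supine and/or sitting blood pressure was measured regularly, generally at the blood-sampling times (0.5–48 h post-dose).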

The conditions of data set [7]: cited from earlier work. The source holds these as a separate data set.
For data set [8] the following is noted: co-administration of ketoconazole, single 0.5 mg riociguat, 16 healthy volunteers; cited from earlier work.
The mark [9] stands for this setting: single 0.5 mg dose, adults with HIV.
Setting [10] is: single 0.5 mg dose, adults with HIV, all background regimens, total n = 41.
The mark [11] stands for this setting: single 0.5 mg dose, adults with HIV, background abacavir/dolutegravir/lamivudine (TRIUMEQ), n = 8.
[12] abbreviates: single 0.5 mg dose, adults with HIV, background efavirenz/emtricitabine/tenofovir disoproxil (ATRIPLA), n = 8.
Setting [13] is: single 0.5 mg dose, adults with HIV, background elvitegravir/cobicistat/emtricitabine/tenofovir disoproxil (STRIBILD), n = 8.
[14] abbreviates: single 0.5 mg dose, adults with HIV, background emtricitabine/rilpivirine/tenofovir disoproxil (COMPLERA), n = 8.
Setting [15] is: single 0.5 mg dose, adults with HIV, background ritonavir-boosted triple regimen, n = 9.

Molecules are shown by their SMILES. Like-named read-outs stand apart in the source and are kept apart here.

In the case of `COc1ccccc1Oc1c(NS(=O)(=O)c2ccc(C(C)(C)C)cc2)nc(-c2ncccn2)nc1OCCO` [bosentan], the “plasma concentrations on co-administration” value in data set [1] was “increased plasma concentrations”.
Consider `COC(=O)Nc1c(N)nc(-c2nn(Cc3ccccc3F)c3ncccc23)nc1N` [M1], for which the “biologic activity relative to riociguat” value in data set [2] was “one-tenth to one-third”.
As for `CCCc1nn(C)c2c(=O)[nH]c(-c3cc(S(=O)(=O)N4CCN(C)CC4)ccc3OCC)nc12` [sildenafil], the “increase in plasma AUC” value in data set [3] was 11 fold.
Turning to `CN1CC(=O)N2[C@H](c3ccc4c(c3)OCO4)c3[nH]c4ccccc4c3C[C@@H]2C1=O` [tadalafil], in [4], the “change in Cmax” value is reported as “no change” and the “increase in single-dose exposure” value is given as 124%.
The term Cmax denotes the highest concentration seen after dosing. As a reminder, the Tmax is the time at which the peak concentration occurs. Broadly, the bioavailability is the share of a dose that reaches the circulation, judged against a reference dose that is usually intravenous. `COC(=O)N(C)c1c(N)nc(-c2nn(Cc3ccccc3F)c3ncccc23)nc1N` [riociguat]: the Cmax in data set [5] (oral) lay within 14.2 to 20.4 ng/mL. The Tmax in [5] (oral, median tmax, range across the five background antiretroviral groups, single 0.5 mg dose) is 1 to 1.27 h. For the same compound, the Tmax in data set [5] (po, tmax, single 0.5 mg oral dose, background abacavir/dolutegravir/lamivudine (TRIUMEQ), median (range), n = 8) stood at 1.27 h. In data set [5] (po, tmax, single 0.5 mg oral dose, background efavirenz/emtricitabine/tenofovir disoproxil (ATRIPLA), median (range), n = 8), the Tmax is 1 h. The time of peak concentration (Tmax) in [5] (po, tmax, single 0.5 mg oral dose, background elvitegravir/cobicistat/emtricitabine/tenofovir disoproxil (STRIBILD), median (range), n = 8) is 1.03 h. Further, the Tmax in data set [5] (po, tmax, single 0.5 mg oral dose, background emtricitabine/rilpivirine/tenofovir disoproxil (COMPLERA), median (range), n = 8) was found to be 1.03 h. Further, the Tmax in data set [5] (po, tmax, single 0.5 mg oral dose, background ritonavir-boosted triple regimen, median (range), n = 8) turned out to be 1.03 h. For the same compound, the “riociguat exposure (AUC) compared with historical healthy volunteers” value in [6] (administered with abacavir/dolutegravir/lamivudine) was “increased by approximately threefold”. In addition, the “riociguat exposure (AUC) compared with historical healthy volunteers” value in data set [6] (administered with ritonavir-boosted triple regimen) is listed as “slightly increased”. Also, the “riociguat exposure (AUC) compared with historical healthy volunteers” value in [6] (co-administered with efavirenz/emtricitabine/tenofovir disoproxil) is recorded as “similar”. Moreover, in data set [6] (co-administered with efavirenz/emtricitabine/tenofovir disoproxil, listed as Riociguat), the “riociguat exposure (AUC) compared with historical healthy volunteers” value is “no apparent change”. In addition, in “Safety and tolerability” (headache and stomach cramps, all resolved by study end), the “AEs considered related to riociguat” value was “Four AEs were considered related to riociguat in three participants”. In “Safety and tolerability” (setting [9]), the “AEs related to decreased blood pressure or hypotension” value was “No AEs related to decreased blood pressure or hypotension were reported”; the “changes in vital signs, electrocardiogram, or laboratory parameters” value is listed as “No clinically significant changes”; the “intensity of AEs” value is on record as “mild or moderate”. Moreover, the tolerability result in the data set “Safety and tolerability” (single 0.5 mg dose, adults with HIV on stable background ART) is given as “well tolerated”. The “serious AEs, AEs leading to discontinuation, or deaths” value in the data set “Safety and tolerability” (single 0.5 mg dose, adults with HIV, n = 41) is on record as “no serious AEs, AEs leading to discontinuation, or deaths”. In the data set “Safety and tolerability” (single 0.5 mg dose, adults with HIV, n = 41 (four participants)), this compound had a participants with headache of 10%. Moreover, in the data set “Safety and tolerability” (single 0.5 mg dose, adults with HIV, n = 41 (ten participants)), the “participants with a treatment-emergent AE” value is recorded as 24%. In “Safety and tolerability” (single 0.5 mg dose, adults with HIV, n = 41 (two participants)), this compound displayed a participants with fatigue of 5%. Further, in the data set “Safety and tolerability” (setting [10]), the “Any AE” value is reported as 10 (24) n (%), the Diarrhea is on record as 1 (2) n (%), the Dizziness is listed as 1 (2) n (%) and the Fatigue was 2 (5) n (%). Further, in the data set “Safety and tolerability” (setting [10]), the Headache is reported as 4 (10) n (%), the Lip swelling is on record as 1 (2) n (%), the Oral paresthesia is given as 1 (2) n (%) and the Oropharyngeal pain is 1 (2) n (%). Also, in the data set “Safety and tolerability” (setting [10]), the Pain was 1 (2) n (%), the Pyrexia is given as 1 (2) n (%), the Upper abdominal pain was 1 (2) n (%) and the Urethritis is on record as 1 (2) n (%). Also, in “Safety and tolerability” (setting [11]), the “Any AE” value is reported as 2 (25) n (%), the Diarrhea was 0 n (%), the Dizziness is reported as 0 n (%) and the Fatigue is 1 (13) n (%). Also, in “Safety and tolerability” (setting [11]), the Headache is reported as 1 (13) n (%), the Lip swelling is 0 n (%), the Oral paresthesia is on record as 0 n (%) and the Oropharyngeal pain is listed as 0 n (%). In the data set “Safety and tolerability” (setting [11]), the Pain is recorded as 0 n (%), the Pyrexia is 1 (13) n (%), the Upper abdominal pain is recorded as 0 n (%) and the Urethritis is 0 n (%). Besides, in “Safety and tolerability” (setting [12]), the “Any AE” value is recorded as 1 (13) n (%), the Diarrhea is on record as 0 n (%), the Dizziness is reported as 0 n (%) and the Fatigue is recorded as 0 n (%). For the same compound, in the data set “Safety and tolerability” (setting [12]), the Headache is listed as 0 n (%), the Lip swelling is 0 n (%), the Oral paresthesia is on record as 1 (13) n (%) and the Oropharyngeal pain is on record as 0 n (%). In “Safety and tolerability” (setting [12]), the Pain was 0 n (%), the Pyrexia is 0 n (%), the Upper abdominal pain is listed as 0 n (%) and the Urethritis was 0 n (%). For the same compound, in the data set “Safety and tolerability” (setting [13]), the “Any AE” value is listed as 2 (25) n (%), the Diarrhea is recorded as 0 n (%), the Dizziness is given as 1 (13) n (%) and the Fatigue is on record as 1 (13) n (%). Besides, in the data set “Safety and tolerability” (setting [13]), the Headache is 0 n (%), the Lip swelling was 1 (13) n (%), the Oral paresthesia is given as 0 n (%) and the Oropharyngeal pain was 0 n (%). Also, in the data set “Safety and tolerability” (setting [13]), the Pain is reported as 0 n (%), the Pyrexia is listed as 0 n (%), the Upper abdominal pain is on record as 0 n (%) and the Urethritis was 0 n (%). In the data set “Safety and tolerability” (setting [14]), the “Any AE” value is 3 (38) n (%), the Diarrhea is given as 0 n (%), the Dizziness was 0 n (%) and the Fatigue is recorded as 0 n (%). For the same compound, in the data set “Safety and tolerability” (setting [14]), the Headache is listed as 1 (13) n (%), the Lip swelling is reported as 0 n (%), the Oral paresthesia is 0 n (%) and the Oropharyngeal pain was 1 (13) n (%). Also, in the data set “Safety and tolerability” (setting [14]), the Pain is 1 (13) n (%), the Pyrexia is 0 n (%), the Upper abdominal pain is 0 n (%) and the Urethritis is reported as 1 (13) n (%). Besides, in “Safety and tolerability” (setting [15]), the “Any AE” value is 2 (22) n (%), the Diarrhea is recorded as 1 (11) n (%), the Dizziness is 0 n (%) and the Fatigue is recorded as 0 n (%). In the data set “Safety and tolerability” (setting [15]), the Headache was 2 (22) n (%), the Lip swelling was 0 n (%), the Oral paresthesia is 0 n (%) and the Oropharyngeal pain was 0 n (%). In addition, in the data set “Safety and tolerability” (setting [15]), the Pain was 0 n (%), the Pyrexia was 0 n (%), the Upper abdominal pain is reported as 1 (11) n (%) and the Urethritis is 0 n (%). In addition, in [7], the bioavailability is more than 90% and the “fraction of the dose eliminated by oxidative biotransformation” value is recorded as 27–71%. The mean half-life result in [7] (healthy individuals) is “approximately 7 h”. In addition, in data set [7] (patients with PAH), the mean half-life result is given as “approximately 12 h”. Besides, the “increase in mean AUC0-∞ compared with controls” value in data set [8] is 2.5 fold.
